# How the values were obtained:
# [1] = Cytotoxicity against human Raji cells assessed as cell viability at 10^-6 M; format: cell-based; conditions: read-out: Activity
# [2] = Cytotoxicity against human Raji cells assessed as cell viability at 10^-7 M; format: cell-based; conditions: read-out: Activity
# [3] = system: Human gammaherpesvirus 4; assay: Induction of EBV-early antigen expressed in human Raji cells at 10^-6 M after 48 hrs by immunofluorescence assay relative to control; format: organism-based; conditions: human gammaherpesvirus 4, raji, 1 µM
# Outline: (§1)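 Raji B-lymphoblastoid cells (5 × 10^5/mL) in RPMI 1640 with 10% FBS, with 4 mM sodium n-butyrate as synergist and test compound at 10^-7 or 10^-6 M (final DMSO 0.4%). Incubated 48 h at 37 °C under 5% CO2. Smears were stained by indirect immunofluorescence using NPC patient serum and FITC anti-human IgG. At least 500 cells counted; % EA-positive recorded; n = 3, SEM.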
# [4] = system: Human gammaherpesvirus 4; assay: Induction of EBV-early antigen expressed in human Raji cells at 10^-7 M after 48 hrs by immunofluorescence assay relative to control; format: organism-based; conditions: human gammaherpesvirus 4, raji, 0.1 µM; outline: as §1
# [5] = system: PC-3; assay: Growth inhibition of human PC3 cells after 48 hrs by sulforhodamine B assay; format: functional; conditions: PC-3, 48 h
# Outline: (§2)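 Yamori 39-line human cancer panel, NCI method with modifications. Cells plated in RPMI 1640 plus 5% FBS, attached overnight, then exposed 48 h to compound at 10^-8, 10^-7, 10^-6, 10^-5 and 10^-4 M. Sulforhodamine B staining read at 525 nm; % growth = 100[(T−T0)/(C−T0)] from duplicate-point averages, with T0 the time-zero absorbance. GI50 is the concentration giving 50.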
# [6] = system: DU-145; assay: Growth inhibition of human DU145 cells after 48 hrs by sulforhodamine B assay; format: functional; conditions: DU-145, 48 h; outline: as §2
# [7] = system: MKN-74; assay: Growth inhibition of human MKN74 cells after 48 hrs by sulforhodamine B assay; format: functional; conditions: MKN-74, 48 h; outline: as §2
# [8] = system: MKN-28; assay: Growth inhibition of human MKN28 cells after 48 hrs by sulforhodamine B assay; format: functional; conditions: MKN-28, 48 h; outline: as §2
# [9] = system: MKN-45; assay: Growth inhibition of human MKN45 cells after 48 hrs by sulforhodamine B assay; format: functional; conditions: MKN-45, 48 h; outline: as §2
# [10] = system: MKN-7; assay: Growth inhibition of human MKN7 cells after 48 hrs by sulforhodamine B assay; format: functional; conditions: MKN-7, 48 h; outline: as §2
# [11] = system: St-4; assay: Growth inhibition of human St-4 cells after 48 hrs by sulforhodamine B assay; format: functional; conditions: St-4, 48 h; outline: as §2
# [12] = Growth inhibition of human MKN1 cells after 48 hrs by sulforhodamine B assay; format: functional; conditions: MKN-1, 48 h; outline: as §2
# [13] = Growth inhibition of human RXF631L cells after 48 hrs by sulforhodamine B assay; format: functional; conditions: RXF 631, 48 h; outline: as §2
# [14] = system: ACHN; assay: Growth inhibition of human ACHN cells after 48 hrs by sulforhodamine B assay; format: functional; outline: as §2
# [15] = system: OVCAR-8; assay: Growth inhibition of human OVCAR8 cells after 48 hrs by sulforhodamine B assay; format: functional; conditions: OVCAR-8, 48 h; outline: as §2
# [16] = system: SK-OV-3; assay: Growth inhibition of human SKOV3 cells after 48 hrs by sulforhodamine B assay; format: functional; conditions: SK-OV-3, 48 h; outline: as §2
# [17] = system: OVCAR-5; assay: Growth inhibition of human OVCAR5 cells after 48 hrs by sulforhodamine B assay; format: functional; conditions: OVCAR-5, 48 h; outline: as §2
# [18] = system: OVCAR-3; assay: Growth inhibition of human OVCAR3 cells after 48 hrs by sulforhodamine B assay; format: functional; conditions: OVCAR-3, 48 h; outline: as §2
# [19] = system: OVCAR-4; assay: Growth inhibition of human OVCAR4 cells after 48 hrs by sulforhodamine B assay; format: functional; conditions: OVCAR-4, 48 h; outline: as §2
# [20] = system: DMS-114; assay: Growth inhibition of human DMS114 cells after 48 hrs by sulforhodamine B assay; format: functional; conditions: DMS-114, 48 h; outline: as §2
# [21] = system: LOX IMVI; assay: Growth inhibition of human LOXIMVI cells after 48 hrs by sulforhodamine B assay; format: functional; outline: as §2
# [22] = system: A549; assay: Growth inhibition of human A549 cells after 48 hrs by sulforhodamine B assay; format: functional; conditions: A549, 48 h; outline: as §2
# [23] = system: DMS-273; assay: Growth inhibition of human DMS273 cells after 48 hrs by sulforhodamine B assay; format: functional; conditions: DMS-273, 48 h; outline: as §2
# [24] = system: NCI-H460; assay: Growth inhibition of human NCI-H460 cells after 48 hrs by sulforhodamine B assay; format: functional; conditions: NCI-H460, 48 h; outline: as §2
# [25] = system: NCI-H226; assay: Growth inhibition of human NCI-H226 cells after 48 hrs by sulforhodamine B assay; format: functional; conditions: NCI-H226, 48 h; outline: as §2
# [26] = system: NCI-H522; assay: Growth inhibition of human NCI-H522 cells after 48 hrs by sulforhodamine B assay; format: functional; conditions: NCI-H522, 48 h; outline: as §2
# [27] = system: HCT-116; assay: Growth inhibition of human HCT116 cells after 48 hrs by sulforhodamine B assay; format: functional; conditions: HCT-116, 48 h; outline: as §2
# [28] = system: NCI-H23; assay: Growth inhibition of human NCI-H23 cells after 48 hrs by sulforhodamine B assay; format: functional; conditions: NCI-H23, 48 h; outline: as §2
# [29] = system: HCT-15; assay: Growth inhibition of human HCT15 cells after 48 hrs by sulforhodamine B assay; format: functional; conditions: HCT-15, 48 h; outline: as §2
# [30] = system: KM12; assay: Growth inhibition of human KM12 cells after 48 hrs by sulforhodamine B assay; format: functional; conditions: KM12, 48 h; outline: as §2
# [31] = system: HT-29; assay: Growth inhibition of human HT-29 cells after 48 hrs by sulforhodamine B assay; format: functional; conditions: HT-29, 48 h; outline: as §2
# [32] = system: SNB-78; assay: Growth inhibition of human SNB78 cells after 48 hrs by sulforhodamine B assay; format: functional; conditions: SNB-78, 48 h; outline: as §2
# [33] = Growth inhibition of human HCC2998 cells after 48 hrs by sulforhodamine B assay; format: functional; conditions: HCC 2998, 48 h; outline: as §2
# [34] = system: SF-539; assay: Growth inhibition of human SF539 cells after 48 hrs by sulforhodamine B assay; format: functional; conditions: SF-539, 48 h; outline: as §2
# [35] = system: SNB-75; assay: Growth inhibition of human SNB75 cells after 48 hrs by sulforhodamine B assay; format: functional; conditions: SNB-75, 48 h; outline: as §2
# [36] = system: SF-295; assay: Growth inhibition of human SF295 cells after 48 hrs by sulforhodamine B assay; format: functional; conditions: SF-295, 48 h; outline: as §2
# [37] = system: U-251; assay: Growth inhibition of human U251 cells after 48 hrs by sulforhodamine B assay; format: functional; conditions: U-251, 48 h; outline: as §2
# [38] = system: SF-268; assay: Growth inhibition of human SF268 cells after 48 hrs by sulforhodamine B assay; format: functional; conditions: SF-268, 48 h; outline: as §2
# [39] = system: MCF7; assay: Growth inhibition of human MCF7 cells after 48 hrs by sulforhodamine B assay; format: functional; conditions: MCF7, 48 h; outline: as §2
# [40] = system: MDA-MB-231; assay: Growth inhibition of human MDA-MB-231 cells after 48 hrs by sulforhodamine B assay; format: functional; conditions: MDA-MB-231, 48 h; outline: as §2
# [41] = Growth inhibition of human BSY1 cells after 48 hrs by sulforhodamine B assay; format: functional; conditions: BSY-1, 48 h; outline: as §2
# [42] = Growth inhibition of human HBC5 cells after 48 hrs by sulforhodamine B assay; format: functional; conditions: HBC5, 48 h; outline: as §2
# [43] = Growth inhibition of human HBC4 cells after 48 hrs by sulforhodamine B assay; format: functional; conditions: HBC4, 48 h; outline: as §2
# [44] = Octanol-water partition coefficient, log P of the compound by HPLC analysis; format: physicochemical
# Outline: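 log P was estimated from HPLC retention, with column dead time measured using unretained formamide.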
# [45] = biological target: T1, Protein kinase C delta type (Homo sapiens, UniProt Q05655); assay: Inhibition of [3H]PDBu binding to PKCdelta-C1A domain peptide (unknown origin)
# T1 sequence (Q05655 whole entry, the tested form may be a part): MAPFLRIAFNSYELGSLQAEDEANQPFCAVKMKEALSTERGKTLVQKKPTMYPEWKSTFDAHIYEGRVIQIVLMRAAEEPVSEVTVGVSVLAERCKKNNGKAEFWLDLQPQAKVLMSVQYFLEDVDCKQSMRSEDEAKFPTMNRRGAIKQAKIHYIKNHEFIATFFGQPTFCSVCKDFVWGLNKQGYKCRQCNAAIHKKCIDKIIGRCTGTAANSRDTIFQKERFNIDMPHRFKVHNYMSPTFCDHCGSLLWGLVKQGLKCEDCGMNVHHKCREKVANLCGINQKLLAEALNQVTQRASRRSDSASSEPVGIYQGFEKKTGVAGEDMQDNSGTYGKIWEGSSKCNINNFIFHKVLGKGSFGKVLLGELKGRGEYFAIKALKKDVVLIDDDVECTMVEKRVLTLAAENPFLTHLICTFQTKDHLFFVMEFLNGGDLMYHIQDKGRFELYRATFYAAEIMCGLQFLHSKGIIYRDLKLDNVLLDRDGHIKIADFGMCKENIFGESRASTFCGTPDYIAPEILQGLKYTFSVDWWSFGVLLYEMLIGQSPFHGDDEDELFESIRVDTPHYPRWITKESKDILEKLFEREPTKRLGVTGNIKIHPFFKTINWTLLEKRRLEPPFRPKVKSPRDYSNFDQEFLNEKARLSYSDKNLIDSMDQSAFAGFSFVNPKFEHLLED
# Outline: (§3)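 Competitive [3H]PDBu binding used 14 or 40 nM PKCδ C1 peptide and 20 nM [3H]PDBu (19.6 Ci/mmol), in 50 mM Tris-maleate (pH 7.4 at 4 °C) with 50 µg/mL phosphatidylserine, 3 mg/mL bovine γ-globulin and varied inhibitor concentrations. IC50 was taken as 50% inhibition of specific binding. Ki was derived by the Sharkey–Blumberg method.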
# [46] = biological target: T1, Protein kinase C delta type; assay: Inhibition of [3H]PDBu binding to PKCdelta-C1B domain peptide (unknown origin); outline: as §3
compound,measurement,setting,value
CC1(C)CC[C@@H]2CC(=O)O[C@@H](CO)CC(=O)O[C@@H]3C[C@@H](CCCCc4ccc(I)c(O)c4)O[C@@]1(C3)O2,viability at 1 µM,[1],40%
same,viability at 0.1 µM,[2],50%
same,Activity,[3],2.3%
same,Activity,[4],2.1%
same,GI50,[5],3.09 µM
same,GI50,[6],11.7 µM
same,GI50,[7],11.7 µM
same,GI50,[8],0.617 µM
same,GI50,[9],11.7 µM
same,GI50,[10],13.5 µM
same,GI50,[11],0.933 µM
same,GI50,[12],11.2 µM
same,GI50,[13],12 µM
same,GI50,[14],10 µM
same,GI50,[15],16.2 µM
same,GI50,[16],14.8 µM
same,GI50,[17],4.47 µM
same,GI50,[18],6.31 µM
same,GI50,[19],13.2 µM
same,GI50,[20],10.7 µM
same,GI50,[21],2.88 µM
same,GI50,[22],3.31 µM
same,GI50,[23],0.191 µM
same,GI50,[24],6.03 µM
same,GI50,[25],12 µM
same,GI50,[26],12 µM
same,GI50,[27],10.2 µM
same,GI50,[28],11 µM
same,GI50,[29],15.5 µM
same,GI50,[30],10.5 µM
same,GI50,[31],14.5 µM
same,GI50,[32],17 µM
same,GI50,[33],1.62 µM
same,GI50,[34],12 µM
same,GI50,[35],12.3 µM
same,GI50,[36],4.07 µM
same,GI50,[37],14.5 µM
same,GI50,[38],13.8 µM
same,GI50,[39],12.3 µM
same,GI50,[40],1.58 µM
same,GI50,[41],11 µM
same,GI50,[42],15.8 µM
same,GI50,[43],0.295 µM
same,logP,[44],4.3
same,Ki,[45],0.082 µM
same,Ki,[46],0.0013 µM
CC1(C)CC[C@@H]2CC(=O)O[C@@H](CO)CC(=O)O[C@@H]3C[C@@H](CCCCc4cc(O)ccc4I)O[C@@]1(C3)O2,viability at 1 µM,[1],50%
same,viability at 0.1 µM,[2],50%
same,Activity,[3],1.4%
same,Activity,[4],1.3%
same,GI50,[5],4.68 µM
same,GI50,[6],12.9 µM
same,GI50,[7],11.7 µM
same,GI50,[8],0.813 µM
same,GI50,[9],12 µM
same,GI50,[10],11.5 µM
same,GI50,[11],0.427 µM
same,GI50,[12],10.7 µM
same,GI50,[13],12.9 µM
same,GI50,[14],10.7 µM
same,GI50,[15],16.2 µM
same,GI50,[16],15.8 µM
same,GI50,[17],5.13 µM
same,GI50,[18],5.89 µM
same,GI50,[19],13.8 µM
same,GI50,[20],11 µM
same,GI50,[21],2 µM
same,GI50,[22],4.07 µM
same,GI50,[23],0.251 µM
same,GI50,[24],10.5 µM
same,GI50,[25],12.6 µM
same,GI50,[26],11.7 µM
same,GI50,[27],10.5 µM
same,GI50,[28],7.94 µM
same,GI50,[29],15.1 µM
same,GI50,[30],10.5 µM
same,GI50,[31],13.8 µM
same,GI50,[32],15.1 µM
same,GI50,[33],0.891 µM
same,GI50,[34],11 µM
same,GI50,[35],10.5 µM
same,GI50,[36],6.31 µM
same,GI50,[37],12.9 µM
same,GI50,[38],13.8 µM
same,GI50,[39],13.8 µM
same,GI50,[40],1.55 µM
same,GI50,[41],9.77 µM
same,GI50,[42],15.8 µM
same,GI50,[43],0.158 µM
same,logP,[44],4.2
same,Ki,[45],0.11 µM
same,Ki,[46],0.0046 µM

# — ChEMBL document CHEMBL2380295, “Structure-activity studies on the side chain of a simplified analog of aplysiatoxin (aplog-1) with anti-proliferative activity” (Bioorg Med Chem, 2013)
